Assay outcomes (PubChem BioAssay)
ARNT TACC3 PPI = disrupts binding between human ARNT and TACC3; Q9Y6A5; AlphaScreen His-ARNT PAS-B/GST-TACC3 binding, luminescence; TACC3 fragment carries E629A point mutation; inhibition, % at 9.99 µM; hit rate 0.66% among 390,000;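 active means mean inhibition of replicates at least 50% and at least half of replicates each reaching 50%; inconclusive means half or more replicates reach 50% but mean below 50%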
Rce1 inh = inhibitors of yeast Ras-converting enzyme. Q03530. yeast membranes, quenched prenylated peptide cleavage fluorescence. calls only. hit rate 0.27% among 290,000. AID 2563;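 active means fall in fluorescence gain of 50% or more versus controls, with final raw signal at or below 3038400; inconclusive means same 50% fall but final raw signal above 3038400; inactive means fall in fluorescence gain under 50%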
Target sequence (Q03530 whole entry, looked up): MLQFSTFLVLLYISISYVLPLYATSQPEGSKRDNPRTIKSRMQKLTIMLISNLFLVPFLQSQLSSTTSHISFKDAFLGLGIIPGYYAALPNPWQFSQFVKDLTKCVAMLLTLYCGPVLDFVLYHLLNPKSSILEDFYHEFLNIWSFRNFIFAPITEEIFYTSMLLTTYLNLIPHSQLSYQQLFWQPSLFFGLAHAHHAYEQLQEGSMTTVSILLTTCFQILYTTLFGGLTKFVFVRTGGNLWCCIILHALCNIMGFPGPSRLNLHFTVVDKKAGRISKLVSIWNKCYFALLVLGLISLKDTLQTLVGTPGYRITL
CAL PDZ FP-1 = blocks peptide binding to the human CAL PDZ domain; purified CAL PDZ, TMR-peptide fluorescence polarization, 1 h; inhibition, % at 24.9 µM; hit rate 0.92% among 300,000; AID 602252;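 active means mean inhibition of at least 30% with at least half of replicates also reaching 30%; inconclusive means no clear call, values can overlap the other calls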
CAL PDZ FP-2 = blocks peptide binding to human CAL PDZ domain; inhibition, % at 20 µM; hit rate 0.02% among 330,000; Q9HD26; purified CAL PDZ, TMR-peptide fluorescence polarization, 1 h;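 active means highest replicate inhibition of at least 40%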
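Read-out basis: mP drop reported as inhibition | Assay system: Tagged CAL PDZ protein CerCALP, purified | Benchmarks: Unlabelled peptide for full inhibition, DMSO wells as neutral | Schedule: 1 h incubation at room temperature before polarization reading | Buffer or medium: Sodium phosphate/NaCl buffer pH 7.4 with TCEP, IgG, Thesit | Doses: Single point, 20 µM | Measured by: Fluorescence polarization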
AI-2 QS modul = Vibrio harveyi AI-2 quorum sensing modulation. Vibrio harveyi JMH597 AI-2 luminescence/OD600 ratio, 9 h; stronger effect = lower value; strain lacks LuxN and CqsS sensors; 0 = neutral-control median. AID 2094. activity change, % at 7.5 µM. hit rate 0.4% among 300,000; in the data active means activity change below about -75%, passing the limit was not always enough; inconclusive means no clear call, values can overlap the other calls;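 further: luminescence divided by OD600 gain over 9 h not by final OD600 alone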
Each line names hits and unclear results; the compound was inactive in the other large screens. Compounds with a hit are over-represented: about 1.7% of the library has one in this group of screens.

CN(Cc1cn(-c2ccccc2)nc1-c1ccc2c(c1)OCO2)Cc1nccn1C	none
O=C1CC(c2ccc(O)cc2)Oc2ccccc21 (centres undefined)	none (no result: Rce1 inh, AI-2 QS modul)
O=C(CCc1ccccc1)NNC(=S)NC(=O)c1ccccc1	AI-2 QS modul -308.8
O=C(OCc1ccccc1)c1cnc(Cl)c(Cl)c1	none
CC1(C)Cc2ccccc2C(NNC(=O)c2ccccn2)=N1	ARNT TACC3 PPI 66.3
O=C(Cn1c2ccccc2c(=O)c2ccccc21)Nc1ccccc1F	Rce1 inh active
COc1ccc(-c2noc(CCC(=O)N3CCN(c4ccccc4C)CC3)n2)cc1	none (no result: Rce1 inh, AI-2 QS modul)
CCOc1cc2c(C#N)c(N3CCNCC3)nc(N)c2c(N)n1	CAL PDZ FP-1 70
CN(CC(=O)Nc1ccc(Cl)cc1)S(=O)(=O)c1ccc2c(c1)n(C)c(=O)c(=O)n2C	CAL PDZ FP-1 active
C=C(C)Cn1c(SCCCO)nc2c1c(=O)[nH]c(=O)n2C	none (no result: CAL PDZ FP-2)
S=c1[nH]nc(-c2ccc(Cl)cc2)n1/N=C/c1cccs1	none
COc1ccc(C(N)=O)c(OCC(=O)Nc2cc(C)on2)c1	CAL PDZ FP-1 39 (no result: Rce1 inh, AI-2 QS modul)
CC(C)Sc1nnc(CNC(=O)C23CC4CC(CC(C4)C2)C3)n1C1CCCCC1	CAL PDZ FP-1 47.2
CCOC(=O)C1=NNC(C(=O)c2ccccc2)C1c1ccc(C)cc1 (centres undefined)	CAL PDZ FP-1 58.7
Cc1ccc(NC(=O)Nc2cccc(C)n2)cc1	none
O=S1(=O)N=C(N2CCOCC2)c2ccccc21	none
CCN(CC)c1ccc(/C=C2\C(=O)N(c3nnc(C)c(=O)[nH]3)N=C2C)cc1	ARNT TACC3 PPI 60.4
CCn1c(C(C)NC(=O)c2ccc(Cl)cc2)n[nH]c1=S (centres undefined)	none
CCCC(=O)Nc1ccc(-c2nc3cc(C)c(C)cc3o2)cc1	none
CC(C)CNC(=O)C(=O)NCC1CCCN1S(=O)(=O)c1cccs1 (centres undefined)	none
COc1ccc(-c2cn3c(n2)CCC3)cc1	none (no result: CAL PDZ FP-2)
Cc1nn(-c2ccccc2)c(N)c1C1(O)C(=O)N(C)c2ccccc21 (centres undefined)	none
CCn1cc(C(=O)N[C@H](C(=O)O)C(C)C)c(=O)c2cc3c(cc21)OCO3	CAL PDZ FP-1 46 (no result: CAL PDZ FP-2)
O=C(O)c1ccc(N/N=C/c2ccc(-c3cc(Cl)ccc3Cl)o2)cc1	AI-2 QS modul -80.2
CCNC(=S)NNC(=O)c1ccccn1	ARNT TACC3 PPI 67
COc1cc(/C=N/n2c(-c3cc(C)[nH]n3)n[nH]c2=S)cc(OC)c1OC	CAL PDZ FP-1 34
CC(C)c1ccc(NS(=O)(=O)c2ccc3c(c2)oc(=O)n3C)cc1	AI-2 QS modul -94.3 (no result: CAL PDZ FP-1)
CC(C)N(Cc1ccccc1)C(=O)COC(=O)c1cnc(Cl)c(Cl)c1	CAL PDZ FP-1 42 (no result: Rce1 inh, AI-2 QS modul)
Cc1nnsc1C(=O)N1CCN(c2ccc(F)cc2)CC1	CAL PDZ FP-1 37
COCCn1c(-c2ccc(OC)cc2)cnc1N	ARNT TACC3 PPI 45
CCCCCC/C=N/Nc1nnc(Cc2ccccc2)c(=O)[nH]1	none
O=C(NC(=S)NC1CCCCC1)c1ccc(F)cc1	CAL PDZ FP-1 44
S=c1[nH]nc(-c2ccccc2)n1/N=C/c1ccc(Cl)cc1	none
O=C(CCC(=O)c1ccccc1)Nc1ccccc1OC(F)F	CAL PDZ FP-1 33
O=[N+]([O-])c1cccc(CP(=O)(c2ccccc2)c2ccccc2)c1	CAL PDZ FP-1 60 (no result: ARNT TACC3 PPI, Rce1 inh, AI-2 QS modul)
COc1cc2c(C#N)c(N3CCOCC3)nc(N)c2c(N)n1	ARNT TACC3 PPI 69 (no result: CAL PDZ FP-2)
Cc1c(CC(=O)N[C@@H](C)C(=O)O)c(=O)oc2cc3occ(-c4ccccc4)c3cc12	ARNT TACC3 PPI 48.1
COc1cc(OC)cc(C(=O)Nn2cc(C(=O)Nc3ccccc3F)c3ccccc3c2=O)c1	none (no result: ARNT TACC3 PPI)
NC(=NCc1ccc2c(c1)OCO2)NC(=O)c1ccccc1	AI-2 QS modul -77.2
O=C(c1cnc(Cl)c(Cl)c1)N1CCC(Cc2ccccc2)CC1	Rce1 inh active
COc1ccc(NC(=O)Nc2c(C)n(C)n(-c3ccccc3)c2=O)cc1OC	none
COc1ccc2cc(S(=O)(=O)N3CCCC3)ccc2c1	CAL PDZ FP-1 81
O=C(CSc1ccc2nnc(-c3ccccn3)n2n1)Nc1cccc(F)c1	none
COCCNC(=O)c1cc2cc(Br)cc(Br)c2oc1=O	CAL PDZ FP-1 48
COc1cc(NC(C)CCCNC(C)C)c2ncccc2c1OC (centres undefined)	ARNT TACC3 PPI 59 (no result: Rce1 inh, AI-2 QS modul)
COc1cc2c(cc1OC)C(C)N(C(=O)c1cc3c(=O)oc4ccc(C)cc4c3s1)CC2 (centres undefined)	Rce1 inh active (no result: CAL PDZ FP-1)
Cc1ccccc1NC(=O)C(=Cc1ccc(C(=O)O)cc1)C(=O)Nc1ccccc1C	none
CCN(CC)C(=O)Cn1cc(C(=O)C(=O)N2CCc3ccccc32)c2ccccc21	CAL PDZ FP-1 46.1
C[C@H]1CN([C@@H](C)CO)C(=O)c2cc(NS(=O)(=O)c3cccs3)ccc2O[C@H]1CN(C)Cc1ccc(C(F)(F)F)cc1	none (no result: Rce1 inh, CAL PDZ FP-1, CAL PDZ FP-2, AI-2 QS modul)
COc1cc2c(cc1OC)CN(C(=O)c1ccc3nc[nH]c3c1)CC2	none (no result: ARNT TACC3 PPI)
O=C(N/N=C/c1cn(Cc2ccccc2)c2ccccc12)c1cc(O)cc(O)c1	Rce1 inh active
Cc1noc(NS(=O)(=O)c2ccc(NC(=O)CSc3nnc4c(n3)[nH]c3ccccc34)cc2)c1C	ARNT TACC3 PPI 71
COc1ccc(C(=O)Nc2nnc(C3=COCCO3)o2)cc1	ARNT TACC3 PPI 58.1
COc1ccc(OC)c(NC(=O)CC2SC(=N)N(c3ccccc3)C2=O)c1 (centres undefined)	CAL PDZ FP-1 active
C[C@H]1CN([C@@H](C)CO)C(=O)c2cc(NC(=O)Nc3ccc(F)cc3)ccc2O[C@@H]1CN(C)C	none (no result: Rce1 inh, CAL PDZ FP-1, CAL PDZ FP-2, AI-2 QS modul)
O=C(NC1CCN(Cc2ccccc2)C1)c1cc(S(=O)(=O)N2CCOCC2)ccc1Cl (centres undefined)	CAL PDZ FP-1 59 (no result: Rce1 inh, AI-2 QS modul)
COC(=O)CSC(C(=O)Nc1ccc(C)c(C)c1)c1ccccc1 (centres undefined)	none
CCOC(=O)C1=CN(Cc2ccco2)S(=O)(=O)N(CC)C1c1ccc(C(F)(F)F)cc1 (centres undefined)	CAL PDZ FP-1 78.5 (no result: Rce1 inh, AI-2 QS modul)
CCc1nc(Nc2ccncc2)c2oc3ccccc3c2n1	Rce1 inh active (no result: CAL PDZ FP-1)
Oc1[nH]c2ccc(Br)cc2c1N=NC(=S)N1CCOCC1	ARNT TACC3 PPI 65.7
Cc1ccccc1S(=O)(=O)c1cc(C#N)c(=O)[nH]c1N	Rce1 inh active (no result: ARNT TACC3 PPI)
O=C(Nc1ccc(Cl)c([N+](=O)[O-])c1)C(Sc1ccccc1)c1ccccc1 (centres undefined)	Rce1 inh active (no result: CAL PDZ FP-1)
CCCNC(=O)COC(=O)c1ccc(OCC(=O)Nc2ccccc2OC)c(OC)c1	none
CCn1cc(CN2CCN(Cc3ccccc3)C(CCO)C2)c2ccccc21 (centres undefined)	none
Cc1ccc(-c2cc(-c3ccc(C)cc3O)[nH]n2)cc1	none (no result: CAL PDZ FP-2)
